Key:
[1] = target: T1, D(1A) dopamine receptor (Rattus norvegicus, UniProt P18901); assay: Affinity for dopamine receptor D1 binding measured by competition against [3H]-SCH- 23390 to rat striatal membrane; set-up: species or system Striatum
How it was run: (§1)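 Radioligand displacement analysed with a one-site model. D1 sites come from rat striatum and are labelled with [3H]SCH23390. D2A is the cloned human receptor expressed in Ltk- cells and labelled with [3H]raclopride. Ki is the mean ± standard error of n = 2–3 experiments.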

[2] = target: T2, D(2) dopamine receptor (Homo sapiens, UniProt P14416); assay: Displacement of [3H]raclopride from human Dopamine receptor D2A
[3] = target: T3, 5-hydroxytryptamine receptor 1A (Rattus norvegicus, UniProt P19327); assay: In vitro displacement of [3H]8-OH-DPAT binding to rat hippocampal 5-hydroxytryptamine 1A receptor; format: tissue-based, Hippocampus
T3 sequence (P19327 whole entry): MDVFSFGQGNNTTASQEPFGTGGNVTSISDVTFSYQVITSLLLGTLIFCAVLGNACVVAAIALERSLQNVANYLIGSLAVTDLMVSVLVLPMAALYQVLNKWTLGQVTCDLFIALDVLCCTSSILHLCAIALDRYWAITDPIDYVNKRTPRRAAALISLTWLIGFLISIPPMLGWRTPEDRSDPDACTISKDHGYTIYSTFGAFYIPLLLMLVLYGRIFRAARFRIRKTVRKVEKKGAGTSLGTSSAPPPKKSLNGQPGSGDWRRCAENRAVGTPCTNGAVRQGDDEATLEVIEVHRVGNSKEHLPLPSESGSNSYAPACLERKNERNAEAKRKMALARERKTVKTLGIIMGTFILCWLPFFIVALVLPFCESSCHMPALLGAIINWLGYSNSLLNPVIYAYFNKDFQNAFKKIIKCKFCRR

[4] = target: T1, D(1A) dopamine receptor
[5] = test system: Rattus norvegicus; assay: In vivo accumulation of DOPA in percent of saline control was determined in striatum of reserpine pretreated rat at a dose of 3.3 uM/kg; format: functional
How it was run: (§2)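 Rats get reserpine 5 mg/kg sc 18–20 h beforehand. A single dose of test drug is given. NSD1015 (117 mg/kg sc) is injected 30 min after drug to block decarboxylase. 5-HTP or DOPA accumulation is measured in limbic forebrain, striatum and cortex and expressed as percent of saline controls, mean ± SEM, n = 2–4. Statistics use one-way ANOVA with Fisher's PLSD.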

[6] = test system: Rattus norvegicus; assay: In vivo accumulation of 5HTP in percent of saline control was determined in cortex of reserpine pretreated rat at a dose of 3.3 uM/kg; format: functional; how it was run: as §2
[7] = test system: Rattus norvegicus; assay: In vivo accumulation of 5HTP in percent of saline control was determined in striatum of reserpine pretreated rat at a dose of 3.3 uM/kg; format: functional; how it was run: as §2
[8] = test system: Rattus norvegicus; assay: In vivo accumulation of 5HTP in percent of saline control was determined in limbic forebrain of reserpine pretreated rat at a dose of 3.3 uM/kg; format: functional; how it was run: as §2
[9] = test system: Rattus norvegicus; assay: In vivo accumulation of DOPA in percent of saline control was determined in cortex of reserpine pretreated rat at a dose of 3.3 uM/kg; format: functional; how it was run: as §2
[10] = test system: Rattus norvegicus; assay: In vivo accumulation of DOPA in percent of saline control was determined in limbic forebrain of reserpine pretreated rat at a dose of 3.3 uM/kg; format: functional; how it was run: as §2
[11] = target: T2, D(2) dopamine receptor; assay: Displacement of [3H]-raclopride fromd human Dopamine receptor D2A expressed in LtK- cells; format: cell-based; how it was run: as §1
[12] = test system: Rattus norvegicus; assay: In vivo accumulation of 5HTP in percent of saline control was determined in limbic forebrain of reserpine pretreated rat at a dose of 30 uM/kg; format: functional; how it was run: as §2
[13] = test system: Rattus norvegicus; assay: In vivo accumulation of DOPA in percent of saline control was determined in cortex of reserpine pretreated rat at a dose of 30 uM/kg; format: functional; how it was run: as §2
[14] = test system: Rattus norvegicus; assay: In vivo accumulation of DOPA in percent of saline control was determined in striatum of reserpine pretreated rat at a dose of 30 uM/kg; format: functional; how it was run: as §2
[15] = test system: Rattus norvegicus; assay: In vivo accumulation of 5HTP in percent of saline control was determined in cortex of reserpine pretreated rat at a dose of 30 uM/kg; format: functional; how it was run: as §2
[16] = test system: Rattus norvegicus; assay: In vivo accumulation of 5HTP in percent of saline control was determined in striatum of reserpine pretreated rat at a dose of 30 uM/kg; format: functional; how it was run: as §2
[17] = test system: Rattus norvegicus; assay: In vivo accumulation of DOPA in percent of saline control was determined in limbic forebrain of reserpine pretreated rat at a dose of 30 uM/kg; format: functional; how it was run: as §2
[18] = test system: Rattus norvegicus; assay: In vivo accumulation of 5HTP in percent of saline control was determined in limbic forebrain of reserpine pretreated rat at dose of 3.5 uM/kg; format: functional; how it was run: as §2
[19] = test system: Rattus norvegicus; assay: In vivo accumulation of DOPA in percent of saline control was determined in cortex of reserpine pretreated rat at dose of 3.5 uM/kg; format: functional; how it was run: as §2
[20] = test system: Rattus norvegicus; assay: In vivo accumulation of DOPA in percent of saline control was determined in striatum of reserpine pretreated rat at dose of 3.5 uM/kg; format: functional; how it was run: as §2
[21] = test system: Rattus norvegicus; assay: In vivo accumulation of DOPA in percent of saline control was determined in limbic forebrain of reserpine pretreated rat at dose of 3.5 uM/kg; format: functional; how it was run: as §2
[22] = test system: Rattus norvegicus; assay: In vivo accumulation of 5HTP in percent of saline control was determined in striatum of reserpine pretreated rat at dose of 3.5 uM/kg; format: functional; how it was run: as §2
[23] = test system: Rattus norvegicus; assay: In vivo accumulation of 5HTP in percent of saline control was determined in cortex of reserpine pretreated rat at dose of 3.5 uM/kg; format: functional; how it was run: as §2
[24] = test system: Rattus norvegicus; assay: In vivo accumulation of DOPA in percent of saline control was determined in cortex of reserpine pretreated rat at a dose of 2.9 uM/kg; format: functional
How it was run: (§3)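 Reserpine 5 mg/kg sc given 18–20 h before. Single test dose given; 30 min later decarboxylase inhibited with NSD1015 (117 mg/kg sc). 5-HTP or DOPA accumulation measured in limbic forebrain, striatum and cortex, expressed as percent of saline controls (mean ± SEM, n = 2–4). Saline-control DOPA levels given in ng/g tissue. One-way ANOVA with Fischer's PLSD, p < 0.05.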

[25] = test system: Rattus norvegicus; assay: In vivo accumulation of 5HTP in percent of saline control was determined in striatum of reserpine pretreated rat at a dose of 2.9 uM/kg; format: functional; how it was run: as §3
[26] = test system: Rattus norvegicus; assay: In vivo accumulation of DOPA in percent of saline control was determined in striatum of reserpine pretreated rat at a dose of 2.9 uM/kg; format: functional; how it was run: as §3
[27] = test system: Rattus norvegicus; assay: In vivo accumulation of 5HTP in percent of saline control was determined in limbic forebrain of reserpine pretreated rat at a dose of 2.9 uM/kg; format: functional; how it was run: as §3
[28] = test system: Rattus norvegicus; assay: In vivo accumulation of 5HTP in percent of saline control was determined in cortex of reserpine pretreated rat at a dose of 2.9 uM/kg; format: functional; how it was run: as §3
[29] = test system: Rattus norvegicus; assay: In vivo accumulation of DOPA in percent of saline control was determined in limbic forebrain of reserpine pretreated rat at a dose of 2.9 uM/kg; format: functional; how it was run: as §3
[30] = test system: Rattus norvegicus; assay: In vivo accumulation of DOPA in percent of saline control was determined in cortex of reserpine pretreated rat at dose of 3.2 uM/kg; format: functional; how it was run: as §2
[31] = test system: Rattus norvegicus; assay: In vivo accumulation of DOPA in percent of saline control was determined in striatum of reserpine pretreated rat at dose of 3.2 uM/kg; format: functional; how it was run: as §2
[32] = test system: Rattus norvegicus; assay: In vivo accumulation of DOPA in percent of saline control was determined in limbic forebrain of reserpine pretreated rat at dose of 3.2 uM/kg; format: functional; how it was run: as §2
[33] = test system: Rattus norvegicus; assay: In vivo accumulation of 5HTP in percent of saline control was determined in cortex of reserpine pretreated rat at dose of 3.2 uM/kg; format: functional; how it was run: as §2
[34] = test system: Rattus norvegicus; assay: In vivo accumulation of 5HTP in percent of saline control was determined in striatum of reserpine pretreated rat at dose of 3.2 uM/kg; format: functional; how it was run: as §2
[35] = test system: Rattus norvegicus; assay: In vivo accumulation of 5HTP in percent of saline control was determined in limbic forebrain of reserpine pretreated rat at dose of 3.2 uM/kg; format: functional; how it was run: as §2
[36] = test system: Rattus norvegicus; assay: In vivo accumulation of 5HTP in percent of saline control was determined in limbic forebrain of reserpine pretreated rat at a dose of 3.7 uM/kg; format: functional; how it was run: as §2
[37] = test system: Rattus norvegicus; assay: In vivo accumulation of DOPA in percent of saline control was determined in striatum of reserpine pretreated rat at a dose of 3.7 uM/kg; format: functional; how it was run: as §2
[38] = test system: Rattus norvegicus; assay: In vivo accumulation of DOPA in percent of saline control was determined in cortex of reserpine pretreated rat at a dose of 3.7 uM/kg; format: functional; how it was run: as §2
[39] = test system: Rattus norvegicus; assay: In vivo accumulation of DOPA in percent of saline control was determined in limbic forebrain of reserpine pretreated rat at a dose of 3.7 uM/kg; format: functional; how it was run: as §2
[40] = test system: Rattus norvegicus; assay: In vivo accumulation of 5HTP in percent of saline control was determined in striatum of reserpine pretreated rat at a dose of 3.7 uM/kg; format: functional; how it was run: as §2
[41] = test system: Rattus norvegicus; assay: In vivo accumulation of 5HTP in percent of saline control was determined in cortex of reserpine pretreated rat at a dose of 3.7 uM/kg; format: functional; how it was run: as §2

T2 sequence (P14416 whole entry): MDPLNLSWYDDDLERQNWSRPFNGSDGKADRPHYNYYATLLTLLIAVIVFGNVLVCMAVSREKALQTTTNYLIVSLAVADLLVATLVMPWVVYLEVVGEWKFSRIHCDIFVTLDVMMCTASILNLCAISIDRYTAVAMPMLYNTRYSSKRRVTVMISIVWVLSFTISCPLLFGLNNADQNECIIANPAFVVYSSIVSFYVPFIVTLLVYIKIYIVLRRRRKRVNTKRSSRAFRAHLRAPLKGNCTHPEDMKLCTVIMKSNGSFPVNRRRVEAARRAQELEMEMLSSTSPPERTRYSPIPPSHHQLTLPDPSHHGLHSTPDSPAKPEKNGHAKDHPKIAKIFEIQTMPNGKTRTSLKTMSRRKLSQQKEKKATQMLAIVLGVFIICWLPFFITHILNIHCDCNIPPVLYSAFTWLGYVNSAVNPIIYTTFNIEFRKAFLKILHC
T1 sequence (P18901 whole entry): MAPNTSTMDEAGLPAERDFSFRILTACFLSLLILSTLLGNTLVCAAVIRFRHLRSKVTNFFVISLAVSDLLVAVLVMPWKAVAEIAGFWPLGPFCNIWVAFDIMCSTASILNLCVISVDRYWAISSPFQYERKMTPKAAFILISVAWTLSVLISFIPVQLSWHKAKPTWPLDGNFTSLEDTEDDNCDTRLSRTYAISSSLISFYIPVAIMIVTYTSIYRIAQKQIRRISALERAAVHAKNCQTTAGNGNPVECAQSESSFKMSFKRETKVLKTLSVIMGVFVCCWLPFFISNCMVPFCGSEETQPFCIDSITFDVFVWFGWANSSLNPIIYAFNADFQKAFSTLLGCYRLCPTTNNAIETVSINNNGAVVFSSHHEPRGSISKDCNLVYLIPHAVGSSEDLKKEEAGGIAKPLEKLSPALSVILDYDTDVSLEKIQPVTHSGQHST

Structure (SMILES) | Ki [2] | Ki [3] | Ki [4] | Ki [11] | further results
COc1cccc2c1-c1cccc3c1[C@@H](C2)N(C(C)C)CC3 | 1000 nM | 375 nM |  |  | Ki [1]: > 10000 nM
CN1CCc2cccc3c2[C@H]1Cc1cccc(C#N)c1-3 | 183 nM | 41.1 nM | 279 nM |  | 
COc1cccc2c1-c1cccc3c1[C@@H](C2)N(C)CC3 | 551 nM | 5.1 nM | 606 nM |  | 
CCc1cccc2c1-c1cccc3c1[C@@H](C2)N(C)CC3 | 79.2 nM | 4.5 nM | 270 nM |  | Accumulation [5]: 92; Accumulation [6]: 104; Accumulation [7]: 95; Accumulation [8]: 83; Accumulation [9]: 100; Accumulation [10]: 87
COc1cccc2c1-c1cccc3c1[C@@H](C2)NCC3 |  | 8.3 nM | > 5000 nM | > 1000 nM | 
CCCN1CCc2cccc3c2[C@H]1Cc1cccc(OC)c1-3 |  | 31.3 nM | > 5000 nM | 826 nM | Accumulation [12]: 96; Accumulation [13]: 82; Accumulation [14]: 43; Accumulation [15]: 89; Accumulation [16]: 87; Accumulation [17]: 66
Oc1cccc2c1-c1cccc3c1[C@@H](C2)N(Cc1ccccc1)CC3 |  | > 5000 nM | > 3000 nM | > 1000 nM | 
COc1cccc2c1-c1cccc3c1[C@@H](C2)N(Cc1ccccc1)CC3 |  | 3220 nM | > 10000 nM | > 1000 nM | 
CN1CCc2cccc3c2[C@H]1Cc1cccc(O)c1-3 |  |  |  |  | Accumulation [18]: 98; Accumulation [19]: 103; Accumulation [20]: 30; Accumulation [21]: 67; Accumulation [22]: 83; Accumulation [23]: 93
C=Cc1cccc2c1-c1cccc3c1[C@@H](C2)N(C)CC3 | 177 nM | 6 nM |  |  | Ki [1]: 720 nM
CN1CCc2cccc3c2[C@H]1Cc1cccc(-c2ccccc2)c1-3 | 233 nM | 1.8 nM |  |  | Ki [1]: 3630 nM; Accumulation [24]: 107; Accumulation [25]: 106; Accumulation [26]: 93; Accumulation [27]: 95; Accumulation [28]: 133; Accumulation [29]: 95
CCCN1CCc2cccc3c2[C@H]1Cc1cccc(O)c1-3 |  |  |  |  | Accumulation [30]: 106; Accumulation [31]: 29; Accumulation [32]: 66; Accumulation [33]: 87; Accumulation [34]: 97; Accumulation [35]: 122
Cc1cccc2c1-c1cccc3c1[C@@H](C2)N(C)CC3 | 201 nM | 14.4 nM | 700 nM |  | 
CN1CCc2cccc3c2[C@H]1Cc1cccc(C(N)=O)c1-3 |  | 198 nM | > 4000 nM | > 10000 nM | 
Oc1cccc2c1-c1cccc3c1[C@@H](C2)NCC3 |  | 5.7 nM | 1100 nM | > 1000 nM | Accumulation [36]: 108; Accumulation [37]: 71; Accumulation [38]: 96; Accumulation [39]: 78; Accumulation [40]: 89; Accumulation [41]: 122
COc1ccccc1-c1cccc2c1-c1cccc3c1[C@@H](C2)N(C)CC3 |  | 26.9 nM | > 3000 nM | 1330 nM | 
CC(=O)c1cccc2c1-c1cccc3c1[C@@H](C2)N(C)CC3 |  | 57.1 nM |  | 311 nM | Ki [1]: 4690 nM
CC(C)N1CCc2cccc3c2[C@H]1Cc1cccc(O)c1-3 |  | 437 nM | > 10000 nM | 1010 nM | 
CN1CCc2cccc3c2[C@H]1Cc1cccc(OS(=O)(=O)C(F)(F)F)c1-3 | 195 nM | 7.7 nM | 386 nM |  | 

— ChEMBL document CHEMBL1129625, “11-substituted (R)-aporphines: synthesis, pharmacology, and modeling of D2A and 5-HT1A receptor interactions” (J Med Chem, 1996)
